# Tests used:
# [1] = In vitro plasma stability / metabolite identification; assay type: in vitro ADME; conditions: 10 μM, 37 °C, 60 min incubation
# Method in brief: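 Mouse plasma was spiked at 10 μM and shaken at 37 °C. Triplicate aliquots at 0 and 60 min were quenched with 2 volumes of ice-cold acetonitrile containing 5 μM losartan, then centrifuged at 12000g for 10 min. Supernatant was diluted 1:1 with water. Parent loss and metabolites were tracked by C18 LC–ESI-TOF MS.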
# [2] = cited from earlier work
# [3] = Plasma levels of 1 after single oral dose in mice; assay type: in vivo, mouse; conditions: dose equivalent of 10 mg/kg of 1, plasma 30 min after administration
# Method in brief: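 Male CD-1 mice (25–30 g) got a single oral dose of 10 mg/kg parent equivalent in 50 mM HEPES-buffered saline, pH 7.4, made the same day. At 30 min, mice were killed with pentobarbital and blood taken by cardiac puncture into heparin. Plasma (200g, 15 min; stored −80 °C) was assayed by C18 LC-MS/MS, parent transition 279.986 > 203.066/247.173, losartan internal standard. Mean ± SEM, n = 3.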
# [4] = system: rat chronic constriction injury model of neuropathic pain; experiment: Chronic constrictive injury; assay type: in vivo; conditions: rat CCI
# Method in brief: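 Male Sprague–Dawley rats (200–250 g, n = 10–15/group) received four loose chromic gut ligatures, 1 mm apart, on the sciatic nerve. From day 10 post-surgery, hind-paw withdrawal latency to a plantar thermal stimulus was read to 0.1 s (normal response within 15 s). Difference score: nonligated minus ligated. Sessions twice weekly, 3 days apart. Daily oral gavage, 1 h pre-test. Gabapentin 50/100 mg/kg po as control. Student's t-test.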
# rhGCPII = rhGCPII (Homo sapiens, UniProt Q04609); experiment: GCPII radioenzymatic inhibition assay with 3H-NAAG; assay type: biochemical; conditions: relative to compound 1
# Sequence of rhGCPII (Q04609 whole entry): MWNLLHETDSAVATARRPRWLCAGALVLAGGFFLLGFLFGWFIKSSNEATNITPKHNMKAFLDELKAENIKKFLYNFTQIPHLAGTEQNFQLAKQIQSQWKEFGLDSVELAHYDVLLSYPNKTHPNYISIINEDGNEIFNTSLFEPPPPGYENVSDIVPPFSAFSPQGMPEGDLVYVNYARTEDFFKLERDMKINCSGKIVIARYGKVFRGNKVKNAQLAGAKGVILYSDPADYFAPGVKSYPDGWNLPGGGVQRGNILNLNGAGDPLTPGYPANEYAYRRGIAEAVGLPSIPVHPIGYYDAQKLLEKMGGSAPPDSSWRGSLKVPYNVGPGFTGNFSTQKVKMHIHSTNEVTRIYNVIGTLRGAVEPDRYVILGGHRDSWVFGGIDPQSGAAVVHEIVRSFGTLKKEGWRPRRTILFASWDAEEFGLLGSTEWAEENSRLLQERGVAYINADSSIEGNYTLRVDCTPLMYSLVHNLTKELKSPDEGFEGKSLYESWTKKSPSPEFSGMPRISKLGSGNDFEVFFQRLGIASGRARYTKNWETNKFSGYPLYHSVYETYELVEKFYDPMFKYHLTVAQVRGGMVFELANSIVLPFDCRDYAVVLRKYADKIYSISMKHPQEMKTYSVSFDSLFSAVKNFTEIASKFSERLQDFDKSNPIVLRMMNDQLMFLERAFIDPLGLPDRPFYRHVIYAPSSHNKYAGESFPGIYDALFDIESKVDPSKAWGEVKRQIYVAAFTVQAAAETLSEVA
# Method in brief: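 Recombinant human GCPII was started with a mix of 0.31 μM NAAG plus 15 nM 3H-NAAG (concentrations in the added mix). After 20 min, the reaction was stopped with 200 mM potassium phosphate, 50 mM EDTA and 2 mM β-mercaptoethanol, pH 7.4. Released glutamate was isolated by ion exchange and counted by scintillation. IC50 was fitted from inhibition curves.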
# [5] = Stability under GCPII enzyme assay conditions; assay type: physicochemical; conditions: 30 m in aqueous buffer; pH 8.0
Structure (SMILES),stability / bioconversion in mouse plasma (in words) [1],plasma levels of 1 following oral administration of prodrug (in words) [3],other results
"O=C(CCC(Cc1ccc(C(=O)O)cc1)C(=O)O)NO (stereo not drawn) [Compound 1, 4-Carboxy-α-[3-(hydroxyamino)-3-oxopropyl]-benzenepropanoic acid]",completely stable,–,distribution to sciatic nerves (in words) [2]: good distribution to sciatic nerves
"CC(=O)ONC(=O)CCC(Cc1ccc(C(=O)O)cc1)C(=O)O (stereo not shown) [Compound 7, 4-(5-(Acetoxyamino)-2-carboxy-5-oxopentyl)benzoic Acid]",–,equal or higher,–
"CC(=O)Oc1ccc(CONC(=O)CCC(Cc2ccc(C(=O)O)cc2)C(=O)O)cc1 (stereo not shown) [Compound 12, 4-(5-(((4-Acetoxybenzyl)oxy)amino)-2-carboxy-5-oxopentyl)-benzoic Acid]",complete conversion of prodrug 12 to 1,equal or higher,effect on absolute latency of the sham operated side ([4]; 4.6 mg/kg/day po): no significant effect; first day of significantly reduced thermal hyperalgesia ([4]; 12 at 4.6 mg/kg/day po (3 mg/kg equivalent of 1)): 4 days
"Cc1oc(=O)oc1CONC(=O)CCC(Cc1ccc(C(=O)O)cc1)C(=O)O (stereo not shown) [Compound 17, 4-(2-Carboxy-5-(((5-methyl-2-oxo-1,3-dioxol-4-yl)methoxy)-amino)-5-oxopentyl)benzoic Acid]",–,equal or higher,fold less potency compared to 1 (GCPII inhibition) (rhGCPII): 12 fold; stability under GCPII enzyme assay conditions (in words) [5]: partial hydrolysis to 1
"CCOC(=O)c1ccc(CC(CCC(=O)NOCc2ccc(OC(C)=O)cc2)C(=O)O)cc1 (stereo not shown) [Compound 23, 5-(((4-Acetoxybenzyl)oxy)amino)-2-(4-(ethoxycarbonyl)benzyl)-5-oxopentanoic Acid]",not converted into 1,–,–
"CC(=O)Oc1ccc(CONC(=O)CCC(Cc2ccc(C(=O)OCOC(=O)OC(C)C)cc2)C(=O)O)cc1 (stereo not shown) [Compound 30, 5-(((4-Acetoxybenzyl)oxy)amino)-2-(4-((((isopropoxycarbonyl)-oxy)methoxy)carbonyl)benzyl)-5-oxopentanoic Acid]",completely hydrolyzed,–,–
"NCC1(CC(=O)O)CCCCC1 [gabapentin, reference compound]",–,–,"reversal of allodynia (positive control) ([4]; 100 mg/kg po daily, maintained throughout the dosing period): significantly reversed allodynia"

# From paper PMC5795597 (Journal of medicinal chemistry, 2017)
